ChEMBL document CHEMBL1136016, “Synthesis, biological activity, and molecular modeling investigation of new pyrazolo[4,3-e]-1,2,4-triazolo[1,5-c]pyrimidine derivatives as human A(3) adenosine receptor antagonists” (J Med Chem, 2002)

What was measured:
[1] = biological target: Adenosine receptors; A1 & A3 (Homo sapiens) (UniProt P30542+P0DMS8); test: Selectivity ratio (hA1/hA3); format: protein assay
Adenosine receptor A1 [2] = biological target: T1, Adenosine receptor A1 (Homo sapiens, UniProt P30542); test: Displacement of [3H]DPCPX from human Adenosine A1 receptor expressed in CHO cells; range 724-889; format: cell-based
T1 sequence (P30542 whole entry): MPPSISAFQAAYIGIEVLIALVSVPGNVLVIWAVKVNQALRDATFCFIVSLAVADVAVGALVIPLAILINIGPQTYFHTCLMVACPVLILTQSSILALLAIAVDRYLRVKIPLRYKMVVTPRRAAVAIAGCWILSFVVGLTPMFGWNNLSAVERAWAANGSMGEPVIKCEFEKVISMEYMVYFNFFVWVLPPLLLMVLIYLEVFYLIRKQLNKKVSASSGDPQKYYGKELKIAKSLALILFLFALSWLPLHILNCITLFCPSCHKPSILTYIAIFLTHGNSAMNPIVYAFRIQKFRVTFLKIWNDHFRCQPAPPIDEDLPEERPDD
How it was run: (§1)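 Human recombinant A1 receptor in CHO cell membranes, resuspended in 50 mM Tris HCl pH 7.4. Displacement run 120 min at 25 °C with 1 nM [3H]DPCPX, 50 µg protein per assay, and at least six to eight test concentrations. Nonspecific binding defined with CHA. Bound and free separated on glass-fiber filters; filter radioactivity counted. n = 3-6.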

Adenosine receptor A3 [3] = biological target: T2, Adenosine receptor A3 (Homo sapiens, UniProt P0DMS8); test: biochemical
T2 sequence (P0DMS8 whole entry): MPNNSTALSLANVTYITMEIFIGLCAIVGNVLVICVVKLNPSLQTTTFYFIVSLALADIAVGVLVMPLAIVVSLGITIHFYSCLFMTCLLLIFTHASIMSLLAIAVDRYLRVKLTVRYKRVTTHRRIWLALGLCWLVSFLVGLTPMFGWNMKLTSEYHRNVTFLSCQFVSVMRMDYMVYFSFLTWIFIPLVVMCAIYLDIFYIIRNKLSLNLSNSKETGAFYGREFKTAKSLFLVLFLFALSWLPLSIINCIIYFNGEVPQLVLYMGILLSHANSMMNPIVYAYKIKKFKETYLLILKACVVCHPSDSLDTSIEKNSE

Adenosine receptor A2b [4] = biological target: T3, Adenosine receptor A2b (Homo sapiens, UniProt P29275); test: Displacement of [3H]DPCPX from human Adenosine A2B receptor expressed in HEK293 cells; range 37-63; format: cell-based
T3 sequence (P29275 whole entry): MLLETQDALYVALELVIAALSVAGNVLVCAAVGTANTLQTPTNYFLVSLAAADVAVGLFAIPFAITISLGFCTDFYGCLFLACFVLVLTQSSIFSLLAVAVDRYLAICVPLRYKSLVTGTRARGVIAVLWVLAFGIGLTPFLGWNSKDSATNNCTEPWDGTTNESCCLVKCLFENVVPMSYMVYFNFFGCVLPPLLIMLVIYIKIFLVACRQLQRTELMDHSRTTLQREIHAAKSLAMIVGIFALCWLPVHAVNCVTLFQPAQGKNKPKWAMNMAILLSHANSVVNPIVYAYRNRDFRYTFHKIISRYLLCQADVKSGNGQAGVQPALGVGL
How it was run: (§2)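 HEK-293 membranes expressing the human receptor were incubated 60 min at 25 °C. Six to eight test concentrations were used. Nonspecific binding was set with NECA. n = 3-6.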

Adenosine receptor A2a [5] = biological target: T4, Adenosine receptor A2a (Homo sapiens, UniProt P29274); test: Displacement of [3H]SCH-58261 from human Adenosine A2A receptor expressed in HEK293 cells; range 511-648; format: cell-based
[6] = biological target: Adenosine receptors; A2b & A3 (Homo sapiens) (UniProt P29275+P0DMS8); test: Selectivity ratio (h2B/hA3); format: protein assay
Adenosine receptor A3 [7] = biological target: T2, Adenosine receptor A3; test: biochemical; remark: listed apart in the source
Adenosine receptor A1 [8] = biological target: T1, Adenosine receptor A1; test: Displacement of [3H]DPCPX from human Adenosine A1 receptor expressed in CHO cells; format: cell-based; how it was run: as §1
Adenosine receptor A2b [9] = biological target: T3, Adenosine receptor A2b; test: Displacement of [3H]DPCPX binding at human Adenosine A2B receptor expressed in HEK293 cells; format: cell-based
How it was run: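 Membranes from HEK-293 cells with human recombinant A2B receptor. Incubation 60 min at 25 °C in 50 mM Tris HCl, 10 mM MgCl2, 1 mM EDTA, 0.1 mM benzamidine, pH 7.4, with 2 IU/mL adenosine deaminase and 40 nM [3H]DPCPX. At least six to eight test concentrations. Nonspecific binding defined with NECA. n = 3-6.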

Adenosine receptor A2a [10] = biological target: T4, Adenosine receptor A2a; test: Displacement of [3H]SCH-58261 from human Adenosine A2A receptor expressed in HEK293 cells; range 240-388; format: cell-based
Adenosine receptor A2b [11] = biological target: T3, Adenosine receptor A2b; test: Displacement of [3H]-DPCPX from human Adenosine A2B receptor expressed in HEK293 cells; range 206-282; format: cell-based
How it was run: (§3)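 Competition binding on membranes of HEK-293 cells carrying recombinant human A2B receptor. Incubation 60 min at 25 °C in 50 mM Tris HCl pH 7.4 with 10 mM MgCl2, 1 mM EDTA, 0.1 mM benzamidine and 2 IU/mL adenosine deaminase. Radioligand 40 nM [3H]DPCPX, at least six to eight test concentrations. NECA defined nonspecific binding. Bound ligand separated on glass-fibre filters and counted; n = 3-6.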

Adenosine receptor A2a [12] = biological target: T4, Adenosine receptor A2a; test: Displacement of [3H]SCH-58261 from human Adenosine A2A receptor expressed in HEK293 cells; range 40-96; format: cell-based
Adenosine receptor A3 [13] = biological target: T2, Adenosine receptor A3; test: Displacement of [3H]MRE3008-F20 from human Adenosine A3 receptor expressed in HEK cells; range 0.10-0.18; format: cell-based, HEK293
Adenosine receptor A2a [14] = biological target: T4, Adenosine receptor A2a; test: Displacement of [3H]SCH-58261 from human Adenosine A2A receptor expressed in HEK293 cells; range 91-137; format: cell-based
Adenosine receptor A3 [15] = biological target: T2, Adenosine receptor A3; test: Displacement of [3H]MRE3008-F20 from human Adenosine A3 receptor expressed in HEK cells; range 0.37-0.50; format: cell-based, HEK293
Adenosine receptor A1 [16] = biological target: T1, Adenosine receptor A1; test: Displacement of [3H]-DPCPX from human Adenosine A1 receptor expressed in CHO cells; range 240-368; format: cell-based
Adenosine receptor A2b [17] = biological target: T3, Adenosine receptor A2b; test: Displacement of [3H]DPCPX from human Adenosine A2B receptor expressed in HEK293 cells; range 76-98; format: cell-based; how it was run: as §2
Adenosine receptor A2b [18] = biological target: T3, Adenosine receptor A2b; test: Displacement of [3H]DPCPX from human Adenosine A2B receptor expressed in HEK293 cells; range 152-216; format: cell-based; how it was run: as §3
Adenosine receptor A3 [19] = biological target: T2, Adenosine receptor A3; test: Displacement of [3H]MRE3008-F20 from human Adenosine A3 receptor expressed in HEK cells; range 0.39-0.54; format: cell-based, HEK293
Adenosine receptor A1 [20] = biological target: T1, Adenosine receptor A1; test: Displacement of [3H]DPCPX from human Adenosine A1 receptor expressed in CHO cells; range 512-698; format: cell-based
How it was run: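 Competition binding on membranes of CHO cells stably expressing human A1 receptor, resuspended in 50 mM Tris HCl pH 7.4. Incubation 120 min at 25 °C with 1 nM [3H]DPCPX, 50 µg protein per assay and at least six to eight test concentrations. CHA defined nonspecific binding. Bound ligand separated on glass-fibre filters and counted; n = 3-6.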

Adenosine receptor A2a [21] = biological target: T4, Adenosine receptor A2a; test: Displacement of [3H]SCH-58261 from human Adenosine A2A receptor expressed in HEK293 cells; range 83-120; format: cell-based
Adenosine receptor A3 [22] = biological target: T2, Adenosine receptor A3; test: Inhibition of IB-MECA agonist-mediated cAMP production in CHO cell membranes expressing human Adenosine A3 receptor; range 2.7-6.6; format: functional, cell-based
How it was run: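 Human A3-CHO membranes (in 50 mM Tris HCl, 10 mM MgCl2, 1 mM EDTA, pH 7.4) were preincubated for 10 min at 37 °C with 5 µM GTP, 0.5 mM Ro 20-1724 and 2.0 IU/mL adenosine deaminase. IB-MECA (100 nM) or antagonist was then added with 1 mM ATP and forskolin for 10 min. The reaction was stopped by 2 min boiling. cAMP was measured by [3H]cAMP competitive protein binding using beef adrenal binding protein, 150 min at 4 °C.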

Adenosine receptor A3 [23] = biological target: T2, Adenosine receptor A3; test: Displacement of [3H]MRE3008-F20 binding at human Adenosine A3 receptor expressed in HEK cells; range 0.76-0.98; format: cell-based, HEK293
Adenosine receptor A2b [24] = biological target: T3, Adenosine receptor A2b; test: Displacement of [3H]DPCPX from human Adenosine A2B receptor expressed in HEK293 cells; range 65-94; format: cell-based; how it was run: as §3
Adenosine receptor A1 [25] = biological target: T1, Adenosine receptor A1; test: Displacement of [3H]DPCPX from human Adenosine A1 receptor expressed in CHO cells; range 245-319; format: cell-based

T4 sequence (P29274 whole entry): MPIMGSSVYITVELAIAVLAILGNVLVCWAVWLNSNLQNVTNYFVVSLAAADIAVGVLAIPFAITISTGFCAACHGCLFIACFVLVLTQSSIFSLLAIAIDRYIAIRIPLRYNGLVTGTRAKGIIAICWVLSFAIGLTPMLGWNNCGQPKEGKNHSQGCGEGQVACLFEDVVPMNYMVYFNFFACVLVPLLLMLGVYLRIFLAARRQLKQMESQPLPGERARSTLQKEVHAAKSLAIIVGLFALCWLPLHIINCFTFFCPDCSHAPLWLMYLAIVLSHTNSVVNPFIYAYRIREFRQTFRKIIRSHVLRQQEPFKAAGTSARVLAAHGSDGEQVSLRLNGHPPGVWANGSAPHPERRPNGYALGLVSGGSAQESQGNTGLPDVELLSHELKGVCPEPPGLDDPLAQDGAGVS

CCn1cc2c(nc(NC(=O)Nc3ccc4c(c3)OCO4)n3nc(-c4ccco4)nc23)n1
Ratio [1]: 2970
Ki (Adenosine receptor A1 [2]): 802 nM
Ki (Adenosine receptor A3 [3]): 0.27 nM
Ki (Adenosine receptor A2b [4]): 48 nM
Ki (Adenosine receptor A2a [5]): 576 nM
Ratio [6]: 178

CCCn1cc2c(nc(NC(=O)Nc3ccc(S(=O)(=O)O)cc3)n3nc(-c4ccco4)nc23)n1
Ratio [1]: > 333
Ki (Adenosine receptor A3 [7]): 30 nM
Ki (Adenosine receptor A1 [8]): > 10000 nM
Ki (Adenosine receptor A2b [9]): > 10000 nM
Ki (Adenosine receptor A2a [10]): 305 nM
Ratio [6]: > 333

CCCn1cc2c(nc(NC(=O)Nc3ccccc3)n3nc(-c4ccco4)nc23)n1
Ratio [1]: 1170
Ki (Adenosine receptor A2b [11]): 241 nM
Ki (Adenosine receptor A2a [12]): 62 nM
Ki (Adenosine receptor A3 [13]): 0.15 nM
Ratio [6]: 1610

CCCCn1cc2c(nc(NC(=O)Nc3ccc(Cl)cc3)n3nc(-c4ccco4)nc23)n1
Ki (Adenosine receptor A2a [14]): 111 nM
Ratio [1]: 698
Ki (Adenosine receptor A3 [15]): 0.43 nM
Ki (Adenosine receptor A1 [16]): 300 nM
Ki (Adenosine receptor A2b [17]): 87 nM
Ratio [6]: 202

Cn1cc2c(nc(NC(=O)Nc3ccc(Br)cc3)n3nc(-c4ccco4)nc23)n1
Ki (Adenosine receptor A2b [18]): 181 nM
Ki (Adenosine receptor A3 [19]): 0.46 nM
Ratio [1]: 1300
Ki (Adenosine receptor A1 [20]): 600 nM
Ki (Adenosine receptor A2a [21]): 100 nM
IC50 (Adenosine receptor A3 [22]): 4.2 nM
Ratio [6]: 393

CCCCn1cc2c(nc(NC(=O)Nc3ccccc3Cl)n3nc(-c4ccco4)nc23)n1
Ratio [1]: 326
Ki (Adenosine receptor A3 [23]): 0.86 nM
Ki (Adenosine receptor A2a [21]): 100 nM
Ki (Adenosine receptor A2b [24]): 78 nM
Ki (Adenosine receptor A1 [25]): 280 nM
Ratio [6]: 91
